Experimental data as given in ChEMBL document CHEMBL4312030, “Synthesis, biological evaluation, and docking study of indole aryl sulfonamides as aromatase inhibitors” (Eur J Med Chem, 2020).
Active and inactive are the calls of the source. No cut-off for these calls is given here.

Columns and labels:
Aromatase [1] = target: T1, Aromatase (Homo sapiens, UniProt P11511); experiment: Inhibition of recombinant human aromatase at 1 uM preincubated for 10 mins followed by substrate and beta-NADP+ addition and measured for 60 mins by fluorimetric assay relative to letrozole; conditions: 1 h
T1 sequence (P11511 whole entry): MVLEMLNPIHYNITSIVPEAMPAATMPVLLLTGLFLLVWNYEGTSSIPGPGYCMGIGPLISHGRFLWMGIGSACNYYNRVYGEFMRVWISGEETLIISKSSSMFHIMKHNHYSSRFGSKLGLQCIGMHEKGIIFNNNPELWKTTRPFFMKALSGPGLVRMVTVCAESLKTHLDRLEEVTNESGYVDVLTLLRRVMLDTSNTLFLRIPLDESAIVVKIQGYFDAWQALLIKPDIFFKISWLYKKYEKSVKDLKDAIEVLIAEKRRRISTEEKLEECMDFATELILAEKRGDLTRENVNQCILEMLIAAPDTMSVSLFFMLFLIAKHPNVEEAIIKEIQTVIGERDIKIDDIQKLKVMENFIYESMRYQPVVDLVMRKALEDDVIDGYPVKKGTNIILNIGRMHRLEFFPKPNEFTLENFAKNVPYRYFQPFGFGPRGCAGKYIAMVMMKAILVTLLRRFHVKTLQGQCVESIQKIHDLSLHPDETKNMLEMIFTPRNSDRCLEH
Method in brief: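 Fluorimetric kit assay with recombinant human aromatase plus NADPH generating system; compounds at 1 µM final (from 5X in ACN; solvent 0.5% ACN), preincubated 10 min at 37°C.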

Aromatase [2] = target: T1, Aromatase; experiment: Inhibition of recombinant human aromatase preincubated for 10 mins followed by substrate and beta-NADP+ addition and measured for 60 mins by fluorimetric assay
Method in brief: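 Recombinant human aromatase with NADPH generating system, preincubated 10 min at 37°C with inhibitor at 0.01-100 µM final (5X stocks 0.05-500 µM in ACN). Fluorogenic substrate/β-NADP+ added; fluorescence Ex/Em 488/527 nm kinetic 60 min. IC50 from fitted multi-point dose-response curves; mean of triplicate ± RSD.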

MCF7 [3] = experiment: Cytotoxicity against human MCF7 cells assessed as cell metabolic activity at 250 uM after 24 hrs by MTT assay relative to control; assay type: functional
Method in brief: (§1)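 MCF7 cells in DMEM high glucose with 10% FBS, 1% pen/strep, seeded 1x10⁴/well, adhered 24 h, then treated 0-250 µM for 24, 48 or 72 h. MTT (1 mg/ml, 1:10 in fresh medium) 4 h at 37°C, 5% CO₂; formazan dissolved in DMSO, OD 540 nm. Expressed as % of DMSO-treated cells (final DMSO <0.2%); three experiments in triplicate (n=9).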

MCF7 [4] = experiment: Cytotoxicity against human MCF7 cells assessed as active metabolizing cells at 100 uM after 48 hrs by MTT assay relative to control; assay type: functional; method in brief: as §1
MCF7 [5] = experiment: Cytotoxicity against human MCF7 cells assessed as active metabolizing cells at 250 uM after 48 hrs by MTT assay relative to control; assay type: functional; method in brief: as §1
MCF7 [6] = experiment: Cytotoxicity against human MCF7 cells assessed as reduction in cell viability after 72 hrs by MTT assay; assay type: functional, cell-based; method in brief: as §1
MCF7 [7] = experiment: Cytotoxicity against human MCF7 cells assessed as LDH release up to 250 uM after 24 hrs by CytoTox 96 Non-Radioactive assay relative to control; assay type: functional
Method in brief: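 MCF7 cells (DMEM high glucose, 10% FBS, 1% pen/strep) seeded 1x10⁴/well, adhered 24 h, then exposed to 0-250 µM for 24 h. Supernatants centrifuged 450xg 4 min; LDH measured by 30-min coupled INT-to-formazan reaction, absorbance 490 and 690 nm. %LDH released = [(A490–B690)/(C–B)]×100, C = positive control cell lysate.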

MCF7 [8] = experiment: Cytotoxicity against human MCF7 cells assessed as cell metabolic activity after 24 hrs by MTT assay relative to control; assay type: functional; method in brief: as §1
MCF7 [9] = experiment: Cytotoxicity against human MCF7 cells assessed as cell metabolic activity at 10 uM after 48 hrs by MTT assay relative to control; assay type: functional; method in brief: as §1
MCF7 [10] = experiment: Cytotoxicity against human MCF7 cells assessed as reduction in cell viability at 100 uM after 24 to 72 hrs by MTT assay; assay type: functional, cell-based; method in brief: as §1

SMILES | inhibition at 1 µM (Aromatase [1]) | IC50 (Aromatase [2]) | Activity (MCF7 [7]) | Activity (MCF7 [8]) | Activity (MCF7 [9]) | further results
O=[N+]([O-])c1cccc(S(=O)(=O)Nc2ccc3cc[nH]c3c2)c1 | 18.6% | – | – | – | – | –
Cc1ccc(S(=O)(=O)NCc2ccc3[nH]ccc3c2)cc1 | 33.4% | – | – | – | – | –
O=S(=O)(Cc1ccccc1)Nc1ccc2[nH]ccc2c1 | 129% | 0.16 µM | 35 - 40% | 45% | 40 - 45% | Activity (MCF7 [3]): 38.62%; Activity (MCF7 [4]): 19.53%; Activity (MCF7 [5]): 20.08%; inhibition (MCF7 [6]): Dose-dependent effect
Cc1ccc(S(=O)(=O)Nc2ccc3cc[nH]c3c2)cc1 | 83.2% | 0.49 µM | 35 - 40% | 45% | 40 - 45% | Activity (MCF7 [3]): 36.63%; Activity (MCF7 [4]): 20.78%; Activity (MCF7 [5]): 22.08%; inhibition (MCF7 [6]): Dose-dependent effect
Cc1ccc(S(=O)(=O)Nc2ccc3[nH]ccc3c2)cc1[N+](=O)[O-] | 12.8% | – | – | – | – | –
O=S(=O)(NCc1ccc2[nH]ccc2c1)c1ccccc1 | 20.7% | – | – | – | – | –
O=S(=O)(Cc1ccccc1)Nc1ccc2cc[nH]c2c1 | 15.3% | – | – | – | – | –
O=S(=O)(Cc1ccccc1)NCc1ccc2[nH]ccc2c1 | 16.4% | – | – | – | – | –

Further lines, with some results ahead:

inhibition at 1 µM (Aromatase [1]) | IC50 (Aromatase [2]) | SMILES | Activity (MCF7 [7]) | Activity (MCF7 [8]) | Activity (MCF7 [9]) | further results
110% | 0.2 µM | O=S(=O)(NCCc1c[nH]c2ccccc12)c1ccccc1 | 35 - 40% | 45% | 40 - 45% | inhibition (MCF7 [10]): Active
30.6% | – | Cc1ccc(S(=O)(=O)NCCc2c[nH]c3ccccc23)cc1[N+](=O)[O-] | – | – | – | –
19.7% | – | N#Cc1ccc(S(=O)(=O)NCCc2c[nH]c3ccccc23)c(Cl)c1 | – | – | – | –
75.2% | 0.75 µM | O=S(=O)(Cc1ccccc1)NCCc1c[nH]c2ccccc12 | 35 - 40% | 45% | 40 - 45% | inhibition (MCF7 [10]): Active
43.5% | – | Cc1ccc(S(=O)(=O)NCCc2c[nH]c3ccccc23)cc1 | – | – | – | –
